Results as given in ChEMBL document CHEMBL2412989, “Antiproliferative activity on human prostate carcinoma cell lines of new peptidomimetics containing the spiroazepinoindolinone scaffold” (Bioorg Med Chem, 2013).
pEC50: −log10 of the molar value. Active and inactive are the calls of the source. The calls are words filed in the database; no cut-off is given here.

Columns and labels:
DU-145 [1] = test: Antiproliferative activity against human DU145 cells assessed as growth inhibition at 10^-9 M after 48 hrs by BrdU-incorporation assay relative to untreated cells; format: functional; conditions: DU-145, 48 h, read-out: GI
In short: (§1)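 DU145 prostate carcinoma cells (ATCC) kept in RPMI 1640/5% FBS. 5 × 10^4 cells/well seeded, 24 h at 37 °C, 5% CO2. Medium then replaced by RPMI 1640/5% charcoal-stripped FBS with compound. BrdU added 4 h before end of incubation. Fixed cells probed with Eu-conjugated anti-BrdU (0.5 µg/mL), time-resolved fluorescence read. Cell-free wells used as blank. Mean of ≥3 experiments, 8 replicates each, expressed vs untreated cells.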

DU-145 [2] = test: Antiproliferative activity against human DU145 cells assessed as growth inhibition at 10^-6 M after 48 hrs by BrdU-incorporation assay relative to untreated cells; format: functional; conditions: DU-145, 48 h, read-out: GI; in short: as §1
[3] = biological target: T1, Growth hormone secretagogue receptor type 1 (Homo sapiens, UniProt Q92847); test: Induction of GHS-R1a-mediated ERK1/2 phosphorylation in human DU145 cells at 10^-6 M after 10 mins by Western blot analysis in presence of D-Lys-GHRP-6; format: cell-based; conditions: DU-145
T1 sequence (Q92847 whole entry): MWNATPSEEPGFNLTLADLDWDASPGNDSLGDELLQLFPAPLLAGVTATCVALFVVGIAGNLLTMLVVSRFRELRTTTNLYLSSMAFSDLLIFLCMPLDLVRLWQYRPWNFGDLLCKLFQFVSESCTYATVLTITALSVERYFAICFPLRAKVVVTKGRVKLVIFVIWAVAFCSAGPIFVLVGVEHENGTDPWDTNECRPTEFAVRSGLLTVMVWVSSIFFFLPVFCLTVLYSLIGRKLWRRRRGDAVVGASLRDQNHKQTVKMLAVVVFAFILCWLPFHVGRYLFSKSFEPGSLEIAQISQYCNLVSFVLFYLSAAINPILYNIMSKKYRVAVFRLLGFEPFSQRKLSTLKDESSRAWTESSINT
In short: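 Western blot of ERK1/2 phosphorylation in 16 h serum-starved DU145 cells. Cells pretreated 1 h with 10^-6 M D-Lys3-GHRP-6, then exposed 10 min to compound. pERK1/2 (1:150) and total ERK1/2 (1:1000) antibodies, overnight 4 °C, peroxidase secondary. Mean ± SD, three independent experiments, one-way ANOVA.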

[4] = biological target: T1, Growth hormone secretagogue receptor type 1; test: Induction of GHS-R1a-mediated ERK1/2 phosphorylation in human DU145 cells at 10^-9 to 10^-6 M after 10 mins by Western blot analysis; format: cell-based; conditions: DU-145
In short: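 DU145 cells serum-starved 16 h, then exposed to compound (10^-6 or 10^-9 M) for 10 min. Lysed in T-PER with protease inhibitors, protein by BCA. SDS-PAGE, nitrocellulose transfer, 5% milk/TBST block. Probed overnight at 4 °C with anti-pERK1/2 (1:150) and anti-ERK1/2 (1:1000), then peroxidase secondary 2 h RT. Mean ± SD of three independent experiments, one-way ANOVA.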

DU-145 [5] = test: Antiproliferative activity against human DU145 cells assessed as growth inhibition at 10^-9 M after 48 hrs by BrdU-incorporation assay relative to untreated cells in presence of GHS-R1a antagonist D-Lys-GHRP-6; format: functional, cell-based
In short: (§2)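 BrdU-incorporation proliferation assay in DU145 cells. Cells seeded at 5 × 10^4/well, 24 h, then switched to RPMI 1640/5% charcoal-stripped FBS containing compound together with GHS-R1a antagonist D-Lys3-GHRP-6 at 10^-6 M. BrdU pulse 4 h before end. Eu-anti-BrdU time-resolved fluorescence, blank from cell-free wells. Mean of ≥3 experiments in 8 replicates, relative to untreated cells.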

DU-145 [6] = test: Antiproliferative activity against human DU145 cells assessed as growth inhibition at 10^-6 M after 48 hrs by BrdU-incorporation assay relative to untreated cells in presence of GHS-R1a antagonist D-Lys-GHRP-6; format: functional, cell-based; in short: as §2
[7] = Agonist activity at GHS-R1a in rat pituitary cells; format: cell-based; conditions: Pituitary gland cell
[8] = biological target: T1, Growth hormone secretagogue receptor type 1; test: Agonist activity at GHS-R1a (unknown origin)

Row | SMILES | inhibition of growth at 0.001 µM (DU-145 [1]) | inhibition of growth at 1 µM (DU-145 [2]) | other results
1 | CC(C)(N)C(=O)N[C@H](Cc1c[nH]c2ccccc12)C(=O)N1CCC[C@]2(CC1)C(=O)Nc1ccccc12 | -2.4% | 9.7% | 
2 | CC(C)(N)C(=O)N[C@H](Cc1c[nH]c2ccccc12)C(=O)N1CCC[C@@]2(CC1)C(=O)Nc1ccccc12 | -4.8% | -5.5% | 
3 | CC(C)(N)C(=O)N[C@@H](Cc1c[nH]c2ccccc12)C(=O)N1CCC[C@@]2(CC1)C(=O)Nc1ccccc12 | -20% | -27% | Activity [3]: inactive; Activity [4]: Active; growth inhibition (GI) (DU-145 [5]): inactive; growth inhibition (GI) (DU-145 [6]): inactive
4 | CC(C)(N)C(=O)N[C@H](COCc1ccccc1)C(=O)N1CCC2(CC1)CN(S(C)(=O)=O)c1ccccc12 [IBUTAMOREN] |  |  | pEC50 [7]: 8.89
5 | CC(=O)NC(C)(C)C(=O)N[C@@H](Cc1c[nH]c2ccccc12)C(=O)N1CCC[C@@]2(CC1)C(=O)Nc1ccccc12 | 1.2% | 2.1% | 
6 | CC(C)(N)C(=O)N[C@@H](Cc1c[nH]c2ccccc12)C(=O)N1CCC[C@]2(CC1)C(=O)Nc1ccccc12 | -10% | -15% | 
7 | CC(C)(N)C(=O)N[C@H](Cc1c[nH]c2ccccc12)C(=O)N1CCC2(CC1)C[C@H](O)c1ccccc12 |  |  | pEC50 [8]: 9.22
8 | CCCCCCCC(=O)OC[C@H](NC(=O)CNC(=O)[C@@H](N)CCCNC(=N)N)C(=O)N[C@@H](CO)C(=O)N[C@@H](Cc1ccccc1)C(=O)N[C@@H](CC(C)C)C(=O)N[C@@H](CO)C(=O)N1CCC[C@H]1C(=O)N[C@@H](CCC(=O)O)C(=O)N[C@@H](Cc1cnc[nH]1)C(=O)N[C@@H](CCC(N)=O)C(=O)N[C@@H](CCCCN)C(=O)N[C@@H](C)C(=O)N[C@@H](CCC(N)=O)C(=O)N[C@@H](CCC(N)=O)C(=O)N[C@@H](CCCNC(=N)N)C(=O)N[C@@H](CCCCN)C(=O)N[C@@H](CCC(=O)O)C(=O)N[C@@H](CO)C(=O)N[C@@H](CCCCN)C(=O)N[C@@H](CCCCN)C(=O)N1CCC[C@H]1C(=O)N1CCC[C@H]1C(=O)N[C@@H](C)C(=O)N[C@@H](CCCCN)C(=O)N[C@@H](CC(C)C)C(=O)N[C@@H](CCC(N)=O)C(=O)N1CCC[C@H]1C(=O)O [GHRELIN] | -38% | -25% | Activity [4]: Active; growth inhibition (GI) (DU-145 [5]): inactive; growth inhibition (GI) (DU-145 [6]): inactive
